# An excerpt weighted towards active compounds, which were near 4% of everything screened.
# TAAR1 antagonist: human TAAR1 antagonists, primary screen, Fluo-8 calcium fluorescence, CHO RD-HGA16 cells; antagonist; actives 1.5% (n = 360,000); Trace amine-associated receptor 1 (Homo sapiens), Q96RJ0; inhibition, % at 3 µM;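 active means inhibition above a per-plate cutoff, the mean inhibition of test compounds on that plate plus 3 SD, cut at about 49% in these data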;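 further: 0% = DMSO plus EC80 beta-PEA response and 100% = DMSO alone without agonist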
#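 System: RD-HGA16 CHO cells with stable hTAAR1 and Gα16 | Probe or stimulus: EC80 β-phenethylamine stimulus | Dosing: 3 µM, single point | Times: Dye loading 75 min at 37 °C, then 30 min room temperature | Measured by: Fluo-8 calcium-sensitive fluorescence | Read-out basis: % inhibition of agonist calcium response | Replicates: n of 1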
# TAAR1 agonist: human TAAR1 agonists, primary screen, Fluo-8 calcium fluorescence, CHO RD-HGA16 cells; actives 0.99% (n = 360,000); AID 624467, 2012; vehicle wells 0%, saturating PEA agonist 100%; activation, % at 3 µM;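 active means activation above the mean activation of all test compounds in the run plus 3 SD, cut at about 38% in these data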
#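 Assay system: CHO-derived RD-HGA16 cells with stable Gα16 and human TAAR1; timing: 17-24 h seeding, 75 min 37 °C dye, 30 min RT; read-out: % activation from peak over basal fluorescence ratio, DMSO-to-PEA scaled; measured by: kinetic Fluo-8 calcium fluorescence; benchmarks: low control DMSO, high control PEA (EC100); doses: 3 µM single concentration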
# NTR1 agonist: agonists of human NTR1, primary screen, imaging, U2OS cells, beta-arrestin-GFP, high content. Neurotensin receptor type 1 (Homo sapiens), P30989. activation, % at 20 µM. AID 493036, 2011. actives 0.17% (n = 330,000). NTR1-U2OS beta-arrestin-GFP spot imaging, agonist mode;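 active means activation at or above 40% of the spot to cytoplasm intensity ratio, with at least 20 cells analyzed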;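 further: 0% = DMSO without peptide and 100% = 100 nM NTR1 peptide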
# CHO parental Ca: ATP-evoked calcium signal inhibitors, parental CHO, primary screen, counter-screen for OX1R antagonist project, cell-based, fluorescence, Fluo-8 calcium dye | parental CHO-K1, ATP-induced calcium, Fluo-8 fluorescence | inhibition, % at 5.6 µM | actives 0.63% (n = 330,000) | AID 463079, 2010;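 active means inhibition above that plate's mean sample inhibition plus 3 SD, cut at about 26% in these data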;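 further: 0% = ATP-challenged DMSO wells and 100% = DMSO wells without ATP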
#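 Test system: untransfected parental CHO cell line; also added: ATP stimulus; dosing: 5.6 µM, single dose; signal: calcium-sensitive Fluo-8 fluorescence; measure: percent inhibition of ATP-evoked calcium rise, normalized to controls; benchmarks: low control ATP plus DMSO, high control DMSO only; replication: one well per compound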
# OX1R antag-1: antagonists of human orexin 1 receptor (OX1R); inhibition, % at 6.6 µM; actives 1.8% (n = 330,000); OX1R-expressing cells, FRET antagonist read-out; Orexin/Hypocretin receptor type 1 (Homo sapiens), O43613; in the data active means inhibition mostly above about 38%, no sharp cut-off; inactive means mostly below about 40%;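 further: 0% = agonist challenge alone and 100% = reference antagonist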
# Target sequence (O43613 whole entry, looked up): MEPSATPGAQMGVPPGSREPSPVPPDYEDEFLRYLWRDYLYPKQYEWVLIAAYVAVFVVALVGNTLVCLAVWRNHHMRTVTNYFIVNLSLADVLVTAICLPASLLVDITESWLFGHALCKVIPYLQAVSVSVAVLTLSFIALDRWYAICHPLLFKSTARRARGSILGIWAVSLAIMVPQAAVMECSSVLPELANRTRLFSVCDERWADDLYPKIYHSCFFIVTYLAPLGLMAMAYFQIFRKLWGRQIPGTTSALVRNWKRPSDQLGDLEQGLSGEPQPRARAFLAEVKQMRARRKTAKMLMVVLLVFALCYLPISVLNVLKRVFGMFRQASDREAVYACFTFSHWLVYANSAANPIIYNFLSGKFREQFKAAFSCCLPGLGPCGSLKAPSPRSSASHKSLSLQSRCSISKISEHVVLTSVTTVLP
# OX1R antag-2: OX1R (HCRTR1) antagonists, primary screen, fluorescence, CHO/OX1R cells, Fluo-8 calcium, orexin A. inhibition, % at 5 µM. Orexin/Hypocretin receptor type 1 (Homo sapiens), O43613. AID 434989, 2010. Fluo-8 calcium fluorescence. actives 0.43% (n = 330,000);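 active means inhibition above its plate's threshold, mean inhibition of all tested compounds on the plate plus 3 SD, cut at about 37% in these data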;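 further: 0% = orexin A challenge wells and 100% = SB-334867-A antagonist wells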
# TAAR1 nonsel count: nonselective antagonists in TAAR1 counter-screen cells, counter-screen for hTAAR1 antagonist project, cell-based, fluorescence, calcium; shares compounds with TAAR1 antagonist; counterscreen cell line, antagonist mode; AID 651780, 2012; actives 77% (n = 2,400); inhibition, % at 3 µM; in the data active means inhibition above about 22%;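 further: CHO-Ga16 host cells stimulated with ATP at an EC80 level; 0% = agonist EC80 plus vehicle and 100% = vehicle without agonist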
# TAAR1 ant conf: human TAAR1 antagonists, retest of hits, confirmation, cell-based, fluorescence. AID 651785, 2012. inhibition, % at 3 µM. actives 40% (n = 2,400). TAAR1-expressing cells, fluorescence antagonist read-out. shares compounds with TAAR1 antagonist; in the data active means inhibition above about 49%;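 further: CHO-Ga16 host cells challenged with agonist PEA near its EC80; 0% = agonist at EC80 plus vehicle and 100% = vehicle with no agonist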
# Ga16 ag counter: calcium activation in Ga16-expressing cells, counter-screen for TAAR1 antagonist project, cell-based, fluorescence; agonist counterscreen; shares compounds with TAAR1 antagonist; activation, % at 3 µM; actives 18% (n = 2,400); in the data active means activation above about 12%;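 further: 0% = vehicle wells and 100% = saturating stimulus response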
# TAAR1 ag counter: TAAR1 activation by candidate antagonists – cell-based, fluorescence, counter-screen for TAAR1 antagonist project; actives 2% (n = 2,400); shares compounds with TAAR1 antagonist; activation, % at 3 µM; AID 651955, 2012; hTAAR1 cell line, agonist mode; in the data active means activation above about 37%;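 further: CHO cells stably expressing TAAR1 with calcium dye readout; 0% = DMSO vehicle and 100% = full agonist response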
# * marks the source's active call; other numbers are inactive results; / = not tested or not shown; ! = not confirmed by another sample.
SMILES,TAAR1 antagonist,TAAR1 agonist,NTR1 agonist,CHO parental Ca,OX1R antag-1,OX1R antag-2,TAAR1 nonsel count,TAAR1 ant conf,Ga16 ag counter,TAAR1 ag counter
Cc1ccc(NC(=O)c2ccc(N3CCOCC3)c([N+](=O)[O-])c2)cc1S(=O)(=O)N1CCOCC1,68*,32,1,22,32,13,42*,60*,16*,13
COc1ccc(N2CCN(CCCNC(=O)Cn3c(=O)c4cccn4c4ccccc43)CC2)cc1,-14,2,0,-23,17,-16,/,/,/,/
Cc1cc(=O)n2[nH]c(N)c(N=Nc3ccccc3)c2n1,-13,1,/,-2,20,-9,/,/,/,/
COc1ccc(C(=O)N/N=C/c2ccc(OC)c(OS(=O)(=O)c3ccccc3)c2)cc1,71*,4,2,-14,9,-33,19,33,5,0
O=C(N/N=C/c1cccc(O)c1)c1ccc(COc2ccccc2Br)cc1,91*,0,8,-20,37,-14,27*,78*,4,5
COc1cccc(CN2CCN(C(=O)c3cc(-c4ccncc4)nc4ccc(C)cc34)CC2)c1,77*,14,1,-26,8,-38,24*,46,9,10
COc1ccccc1C(=O)NCCC(=O)N1CCCC(C)C1 (stereo unspecified),-15,1,2,6,-6,-4,/,/,/,/
Cc1ccc(NC(=O)CN(C)C(=O)c2cccnc2Nc2cccc(C(F)(F)F)c2)cc1,-12,2,18,-13,12,-21,/,/,/,/
O=C(O)c1cccc(NC(=O)c2cn(-c3ccccc3)nc2-c2cc3ccccc3o2)c1,64*,12,2,18,16,19,39*,42,6,4
O=C(CN(C(=O)c1csnn1)c1cccc2c1CCCC2)NCc1ccccc1,-1,4,15,-15,5,-17,/,/,/,/
COc1ccc(NS(=O)(=O)c2cc(NC(=O)c3cc(=O)c4ccccc4o3)ccc2OC)cc1,64*,17,2,-3,26,9,27*,53*,8,5
CC(C)CN1CC(=O)N2C(c3ccccc3)c3[nH]c4ccccc4c3C[C@H]2C1=O (stereo partly specified),61*,36,0,-6,-3,-12,23*,45,13*,18
COC(=O)c1cc2c(c3c4cc(OC)ccc4n(S(=O)(=O)c4ccc(F)cc4)c13)C(=O)N(CC(C)C)C2,-47,-2,/,/,/,/,/,/,/,/
COc1cccc2oc3cc(C#CC4(O)CCCCC4)ccc3c(=O)c12,57*,22,25,-28,47,5,22*,32,7,17
COc1cc(/C=N/NC(=O)c2ccccn2)ccc1OC(=O)c1ccccc1Br,70*,7,25,-26,10,-20,35*,53*,9,5
Cc1ccc(NS(=O)(=O)c2ccc3c(c2)CCC(=O)N3)cc1C,103*!,3,-1,10,22,-19,5,7,2,5
CCCCOCC1CN(CCCC)S(=O)(=O)c2c(Oc3ccc(C)cc3)cccc2O1 (stereo unspecified),-28,4,/,/,/,/,/,/,/,/
COc1cc(/C=C2/C(=N)N3C=CSC3=NC2=O)ccc1OCCCOc1ccccc1C,64*,14,2,-18,8,-8,26*,43,4,4
COc1ccc(/C=N/NC(=O)c2cccnc2)cc1COc1ccc([N+](=O)[O-])c(C)c1,64*,16,12,-6,13,-7,38*,53*,12*,11
CCOC(=O)c1cc(-c2ccccc2)sc1NC(=O)CSc1nnc(N)s1,6,3,17,-10,12,-18,/,/,/,/
S=c1[nH]nc(-c2ccncc2)n1/N=C/C=C/c1ccccc1,-7,3,-1,-20,21,-18,/,/,/,/
Cc1cn([C@H](C(=O)NCCCCCCCCCCC(=O)N2CCN(C(=O)OC(C)(C)C)CC2)[C@@H](C)O)nn1,63*,21,3,-30,16,-29,24*,34,11,9
CCCOc1ccc(-c2c(C(=O)N/N=C/c3ccc(OCC)cc3)nnn2-c2nonc2N)cc1,-25,16,3,-21,19,-31,/,/,/,/
CC1=C(C(=O)Nc2cc(C(=O)NCCCOC(C)C)ccc2C)SCCO1,-11,0,0,-4,1,-4,/,/,/,/
COc1ccc(CCC(=O)OCc2csc(CC(=O)Nc3ccccc3C)n2)cc1,1,0,1,-6,8,-16,/,/,/,/
Cc1ccc2c(c1)C(=O)C(=O)N2Cc1ccc(Cl)cc1,55*,9,2,-5,2,-7,21,28,4,-1
COc1ccc(/C=N/NC(=O)c2cc3c(ccc4ccccc43)o2)cc1OC,53*,7,0,/,/,/,28*,36,7,3
Cc1ccc(-c2nc3ccccc3[nH]2)cc1NC(=S)NC(=O)c1ccccc1Br,70*,7,2,-19,87*,39,36*,47,6,0
Cn1c(Cl)nc2ccccc21,4,6,3,-8,8,2,/,/,/,/

# Screens (PubChem)
